The nature of experiment [1]: inhibitors of TNFa-induced NFkB p65 translocation, primary screen, imaging, HUVEC, MLSMR starter and 10KST1 sets (AID 438;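 active means inhibition above 20% together with a positive visual image hit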;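 further: compound added about 3h40 before a 20 min TNFalpha stimulation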;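 on inhibition: signal is the nuclear over cytoplasmic p65 intensity ratio per well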). Particulars: HUVEC TNFa-induced p65 nuclear translocation; cell count: measured here: nuclei count (cytotoxicity indicator), at 2.08 µM; inhibition: at 2 µM, stronger effect = higher value, 0% TNFa-plus-vehicle, 100% no-TNFa wells.
A short description of experiment [2]: inhibitors of mutant huntingtin aggregation, primary screen, imaging, exon1htt(103Q)mCFP cells, high-content imaging (AID 483;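 active means visual image review flags a hit and inhibition of aggregation exceeds 20%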;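 further: compound exposure lasted 3 days before fixation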;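 on nuclei count: percent of the per-plate median nuclei count of sample wells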). Particulars: exon1htt(103Q)mCFP cell line, aggregate imaging, at 2 µM; inhibition of aggregation: stronger effect = higher value; nuclei count: measured here: cell count, toxicity.
A short description of experiment [3]: inhibitors of E-selectin induction by TNFa, primary screen, imaging, HUVEC, immunofluorescence, MLSMR starter and 10KST1 sets (AID 487;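 active means visually confirmed hit in the image check and inhibition above 20%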;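 on inhibition: signal is fraction of cell area covered by stained E-selectin grains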;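 on nuclei count: 100% = median nuclei count of all wells on the same plate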). Conditions: HUVEC TNFalpha-induced E-selectin immunofluorescence imaging, at 2 µM; inhibition: stronger effect = higher value; nuclei count: measured here: cell number, toxicity.
Experiment [4] deals with Voltage-gated potassium channel subunit beta-2 (Rattus norvegicus) (UniProt P62483). Briefly: KvBeta enzyme negative modulators, primary screen, biochemical, NADPH fluorescence (AID 622;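 active means fluorescence slope higher than the sample average by over 3 SD, cut at about -0.22 in these data, passing the limit was not always enough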;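 further: slope of raw intensity against log time taken from 70 to 1610 s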). Particulars: recombinant KvBeta, 4-cyanobenzaldehyde reduction, at 10 µM, stronger effect = higher value.
Experiment [5] has the same target. Briefly: KvBeta positive modulators, primary screen, biochemical, NADPH fluorescence (AID 623;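 active means NADPH fluorescence slope more negative than the mean of all samples by about 3 SD, 99.7% confidence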;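 further: fluorescence intensity change per second fitted from 20 to 320 s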). Particulars: Recombinant KvBeta, NADPH fluorescence decrease slope, 10 min; at 10 µM; stronger effect = lower value.
The target in experiment [6] is Muscarinic acetylcholine receptor M4 (Homo sapiens) (UniProt P08173). Nature of the experiment: compounds altering M4/GIRK thallium flux, either direction, primary screen, M4 allosteric agonist project, cell-based, HEK293 M4/GIRK, BTC-AM (AID 625;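 active means fluorescence slope after compound addition differing from the mean of all tested samples at 99.7% confidence, mostly higher but some lower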;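 further: thallium influx through GIRK channels coupled to M4 in HEK293 cells with BTC-AM dye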). Particulars: at 10 µM, actives lie on both sides. The method in brief: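 assay system = HEK293 cells with M4 receptor and GIRK channels | medium = pH 7.3 thallium assay buffer | doses = 10 µM final, single point | timing = cells overnight at 37 °C, BTC-AM loading 1 h, reads 2 min total | signal = BTC-AM fluorescence, 1 Hz kinetic reads | read-out = post-addition slope, 15–24 s, of baseline-normalized fluorescence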

The nature of experiment [7]: inhibitors of Sendai virus-induced IRF3 signaling, primary screen, TLR/RLR signaling modifier project, cell-based, Sendai virus stimulus, luciferase, 10K MLSCN set (AID 602276).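 Further: firefly luciferase from ISG56 promoter only with Renilla not read in this screen; 0% = Sendai virus plus DMSO and 100% = medium plus DMSO without virus.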 Particulars: HEK293 RL24 IRF3 luciferase reporter, at 10 µM, stronger effect = higher value. On the technique in general: In a reporter assay the amount or activity of a reporter protein is the signal.
Experiment [8] is described as follows: inhibitors of poly I:C-induced TLR3 signaling, primary screen, cell-based, poly I:C stimulus, luciferase, 10K MLSCN set (AID 602277;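 active means inhibition of the reporter signal at or above 50%; inactive means inhibition below 50%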). Particulars: HEK293-TLR3 RL24 IRF3 luciferase reporter, at 10 µM, stronger effect = higher value.

Calls of active or inactive are those of the source.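 How the source made its calls, unless noted: active means inhibition at or above 50% at 10 µM; inactive means inhibition below 50%.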

Sequence of Voltage-gated potassium channel subunit beta-2 (Rattus norvegicus) (P62483 whole entry, looked up): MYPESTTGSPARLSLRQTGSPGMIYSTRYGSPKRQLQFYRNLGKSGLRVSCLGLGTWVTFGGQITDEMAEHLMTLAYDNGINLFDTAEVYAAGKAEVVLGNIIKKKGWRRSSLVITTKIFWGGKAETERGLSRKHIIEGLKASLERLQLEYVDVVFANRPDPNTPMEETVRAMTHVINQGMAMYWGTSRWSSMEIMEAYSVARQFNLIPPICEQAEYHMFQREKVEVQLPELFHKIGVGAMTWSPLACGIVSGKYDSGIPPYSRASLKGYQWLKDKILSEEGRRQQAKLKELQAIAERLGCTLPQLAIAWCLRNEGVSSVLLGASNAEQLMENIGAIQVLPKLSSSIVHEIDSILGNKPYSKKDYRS
Sequence of Muscarinic acetylcholine receptor M4 (Homo sapiens) (P08173 whole entry, looked up): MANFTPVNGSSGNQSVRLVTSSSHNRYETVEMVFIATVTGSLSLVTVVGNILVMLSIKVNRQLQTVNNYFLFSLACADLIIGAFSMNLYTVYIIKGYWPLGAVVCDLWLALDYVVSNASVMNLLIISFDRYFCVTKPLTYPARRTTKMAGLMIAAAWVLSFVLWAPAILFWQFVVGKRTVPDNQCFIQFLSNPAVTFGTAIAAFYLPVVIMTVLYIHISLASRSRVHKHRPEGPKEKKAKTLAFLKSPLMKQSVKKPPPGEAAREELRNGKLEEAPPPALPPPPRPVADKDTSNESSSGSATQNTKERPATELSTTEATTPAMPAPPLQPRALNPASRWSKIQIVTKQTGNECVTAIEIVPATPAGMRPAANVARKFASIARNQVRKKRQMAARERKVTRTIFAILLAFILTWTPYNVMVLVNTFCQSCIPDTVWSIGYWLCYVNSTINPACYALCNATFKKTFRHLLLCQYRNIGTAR

Regarding `Cc1ccc(CCNC(=O)Cn2cccc2)cc1`, in experiment [1], the cell count stood at 349. The inhibition (in general, the drop in the measured response relative to a control, in per cent) in experiment [1] is -4.8% (inactive); in experiment [3], -38.9% (inactive); in experiment [7], 12.9% (inactive); in experiment [8] it was -5.93% (inactive). Moreover, the inhibition of aggregation in experiment [2] was -1.7% (inactive). The results for the nuclei count in experiment [2] and in experiment [3] were 105% and 103%, respectively. In addition, the fluorescence slope in experiment [4] was -0.355 (inactive); in experiment [6], 0.00566 (inactive). In addition, in experiment [5], the NADPH fluorescence slope was -5.5e-05 (inactive).

Consider `COC(=O)c1onc(C(=O)c2ccccc2)c1C(=O)OC`, for which, in experiment [1], the cell count turned out to be 405. The inhibition was 2.7% (inactive) in experiment [1], -67.9% (inactive) in experiment [3], 16.3% (inactive) in experiment [7] and 12.9% (inactive) in experiment [8]. Further, the inhibition of aggregation in experiment [2] is -4.5% (inactive). The nuclei count in experiment [2] was 103%; in experiment [3], 114%. For the same compound, the fluorescence slope in experiment [4] was -0.568 (inactive); in experiment [6] it was 0.00647 (inactive). The NADPH fluorescence slope in experiment [5] was -4.3e-05 (inactive).

For `COc1ccccc1NC(=O)C(O)C(O)C(=O)Nc1ccccc1OC` (centres undefined), in experiment [1], the cell count was 350. The inhibition was 8.6% (inactive) in experiment [1], -101% (inactive) in experiment [3], -7.84% (inactive) in experiment [7] and -0.666% (inactive) in experiment [8]. For the same compound, the inhibition of aggregation in experiment [2] was 2.9% (inactive). The nuclei count in experiment [2] came out at 84.5%; in experiment [3] it was 101%. The fluorescence slope in experiment [4] was -0.351 (inactive); in experiment [6], 0.00694 (inactive). Moreover, in experiment [5], the NADPH fluorescence slope is -4.1e-05 (inactive).

Turning to `CCSc1nnc(NC(=O)CSc2ncccn2)s1`, the cell count in experiment [1] worked out at 278. In addition, the inhibition was 0.5% (inactive) in experiment [1], -42.2% (inactive) in experiment [3], -9.35% (inactive) in experiment [7] and 4% (inactive) in experiment [8]. Moreover, in experiment [2], the inhibition of aggregation was -3% (inactive). Moreover, the nuclei count amounted to 105% in experiment [2] and 111% in experiment [3]. Also, the fluorescence slope in experiment [4] is -0.529 (inactive); in experiment [6] it was 0.00524 (inactive). In addition, the NADPH fluorescence slope in experiment [5] is -4.9e-05 (inactive).

On to `C=C(C)CSc1nnc2[nH]c(=O)cc(N)n12`, for which, in experiment [1], the cell count came to 371. The inhibition in experiment [1] is 0% (inactive); in experiment [3], -70.9% (inactive); in experiment [7], 15.7% (inactive); in experiment [8], 14.4% (inactive). For the same compound, the inhibition of aggregation in experiment [2] is 31.5% (inactive). The figures for the nuclei count in experiment [2] and in experiment [3] were 54.8% and 116%, respectively. Further, the values for the fluorescence slope in experiment [4] and in experiment [6] were -0.458 (inactive) and 0.00517 (inactive), respectively. For the same compound, in experiment [5], the NADPH fluorescence slope was -6e-05 (inactive).

Turning to `CCSc1nnc(NC(=O)c2cc(C)oc2C)s1`, the cell count in experiment [1] stood at 352. Further, the inhibition is -1.4% (inactive) in experiment [1], 5.1% (inactive) in experiment [3], -35.9% (inactive) in experiment [7] and -83.6% (inactive) in experiment [8]. Further, the inhibition of aggregation in experiment [2] was 5.7% (inactive). Moreover, the results for the nuclei count in experiment [2] and in experiment [3] were 98.6% and 56.1%, respectively. Further, the fluorescence slope is -0.451 (inactive) in experiment [4] and 0.00476 (inactive) in experiment [6]. Moreover, the NADPH fluorescence slope in experiment [5] was -4.1e-07 (inactive).

`COC(=O)c1cc(Oc2ccc(C(=O)OC)cc2N)cc(C(=O)OC)c1`: the cell count in experiment [1] was 278. Moreover, the inhibition was -12.5% (inactive) in experiment [1], -19% (inactive) in experiment [3], -3.38% (inactive) in experiment [7] and 8.08% (inactive) in experiment [8]. Also, the inhibition of aggregation in experiment [2] was 1% (inactive). For the same compound, the nuclei count was found to be 106% in experiment [2] and 108% in experiment [3]. Also, the fluorescence slope in experiment [4] was -0.467 (inactive); in experiment [6], 0.00407 (inactive). Also, in experiment [5], the NADPH fluorescence slope was -0.000384 (inactive).

As for `CCCCNC(=O)OC(C)CNC(=O)Oc1cccc(C)c1` (centres undefined), the cell count in experiment [1] was determined as 482. Besides, the inhibition is 7.6% (inactive) in experiment [1], 41.7% (inactive) in experiment [3], 22.3% (inactive) in experiment [7] and 15.6% (inactive) in experiment [8]. The inhibition of aggregation in experiment [2] was 13.4% (inactive). The nuclei count in experiment [2] worked out at 92.7%; in experiment [3] it was 74.5%. The results for the fluorescence slope in experiment [4] and in experiment [6] were -0.471 (inactive) and 0.00498 (inactive), respectively. For the same compound, in experiment [5], the NADPH fluorescence slope is -2.9e-05 (inactive).

With `CCn1c(SCC(=O)Nc2nccs2)nnc1-c1ccncc1`, the cell count in experiment [1] is 331. Moreover, the inhibition was -1.4% (inactive) in experiment [1], -20.2% (inactive) in experiment [3], 14.8% (inactive) in experiment [7] and 21.3% (inactive) in experiment [8]. The inhibition of aggregation in experiment [2] is -8.7% (inactive). In addition, the nuclei count in experiment [2] amounted to 110%; in experiment [3], 129%. Besides, the fluorescence slope is -0.454 (inactive) in experiment [4] and 0.00633 (inactive) in experiment [6]. The NADPH fluorescence slope in experiment [5] was -2.4e-05 (inactive).

Consider `COc1ccc2cnn(-c3ccccc3)c(=O)c2c1OC`, for which, in experiment [1], the cell count amounted to 342. The inhibition in experiment [1] is -1.2% (inactive); in experiment [3] it was 35.5% (inactive); in experiment [7] it was -4.11% (inactive); in experiment [8], -25.4% (inactive). Further, in experiment [2], the inhibition of aggregation is -8.5% (inactive). The nuclei count in experiment [2] stood at 107%; in experiment [3], 109%. The fluorescence slope was -0.549 (inactive) in experiment [4] and 0.00377 (inactive) in experiment [6]. For the same compound, in experiment [5], the NADPH fluorescence slope was -7.6e-05 (inactive).

For the compound `O=C(Nc1ccc(N2CCOCC2)c(F)c1)c1ccncc1`, the cell count in experiment [1] came to 262. Besides, the inhibition in experiment [1] was -3.2% (inactive); in experiment [3], -30% (inactive); in experiment [7], -9.16% (inactive); in experiment [8], -33.6% (inactive). In experiment [2], the inhibition of aggregation was 0.1% (inactive). The figures for the nuclei count in experiment [2] and in experiment [3] were 99.8% and 90%, respectively. For the same compound, the fluorescence slope was -0.451 (inactive) in experiment [4] and 0.00591 (inactive) in experiment [6]. Further, the NADPH fluorescence slope in experiment [5] is 8.4e-05 (inactive).

`CC(=O)CC(=O)Nc1ccccc1NC(C)=O`: the cell count in experiment [1] was found to be 470. Besides, the inhibition in experiment [1] is 6.5% (inactive); in experiment [3], -17.4% (inactive); in experiment [7], 14.2% (inactive); in experiment [8], 15% (inactive). Also, the inhibition of aggregation in experiment [2] is -2.9% (inactive). For the same compound, the nuclei count was 108% in experiment [2] and 110% in experiment [3]. The fluorescence slope in experiment [4] is -0.579 (inactive); in experiment [6], 0.00558 (inactive). For the same compound, the NADPH fluorescence slope in experiment [5] is -2.4e-05 (inactive).

Take `CCOC(=O)CSc1nc2ccccc2n2cnnc12`: in experiment [1], the cell count is 315. The inhibition was -1.4% (inactive) in experiment [1], -4% (inactive) in experiment [3], 2.3% (inactive) in experiment [7] and 8.27% (inactive) in experiment [8]. Besides, the inhibition of aggregation in experiment [2] is 13.5% (inactive). Further, the nuclei count was 103% in experiment [2] and 113% in experiment [3]. Besides, the fluorescence slope in experiment [4] is -0.327 (inactive); in experiment [6] it was 0.00582 (inactive). Besides, the NADPH fluorescence slope in experiment [5] is -5.9e-05 (inactive).

In the case of `Cc1noc(C)c1S(=O)(=O)Nc1c(C)n(C)n(-c2ccccc2)c1=O`, the cell count in experiment [1] amounted to 410. The inhibition was 2.5% (inactive) in experiment [1], -5.4% (inactive) in experiment [3], 13.8% (inactive) in experiment [7] and 22.3% (inactive) in experiment [8]. For the same compound, the inhibition of aggregation in experiment [2] is 33.5% (inactive). In addition, the nuclei count in experiment [2] was 84.8%; in experiment [3], 96%. In addition, the fluorescence slope was -0.472 (inactive) in experiment [4] and 0.00591 (inactive) in experiment [6]. In addition, the NADPH fluorescence slope in experiment [5] was 1.2e-05 (inactive).
